22 compounds from ChEMBL document CHEMBL1144257, “5-Chloroindoloyl glycine amide inhibitors of glycogen phosphorylase: synthesis, in vitro, in vivo, and X-ray crystallographic characterization” (Bioorg Med Chem Lett, 2005) can be followed below.

The subject of one test is SK-HEP1. Nature of the test: Inhibitory concentration against human SK-Hep-1 cells (hepatoma cell line). It counts as functional, cell-based. An outline of the steps:
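SK-HEP-1 cells carrying pre-labeled ¹⁴C-glycogen, with phosphorylase activated by forskolin. Glycogenolysis is the ¹⁴C-glycogen (dpm) difference between basal and forskolin-treated cells. Inhibition is expressed as percent of forskolin-induced glycogenolysis in DMSO controls. IC50 from a 6-point curve (0.1–30μM), triplicate points, mean of ≥2 independent experiments where repeated.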

The target of test [1] is T1, Glycogen phosphorylase, liver form (Homo sapiens, UniProt P06737).
T1 sequence (P06737 whole entry): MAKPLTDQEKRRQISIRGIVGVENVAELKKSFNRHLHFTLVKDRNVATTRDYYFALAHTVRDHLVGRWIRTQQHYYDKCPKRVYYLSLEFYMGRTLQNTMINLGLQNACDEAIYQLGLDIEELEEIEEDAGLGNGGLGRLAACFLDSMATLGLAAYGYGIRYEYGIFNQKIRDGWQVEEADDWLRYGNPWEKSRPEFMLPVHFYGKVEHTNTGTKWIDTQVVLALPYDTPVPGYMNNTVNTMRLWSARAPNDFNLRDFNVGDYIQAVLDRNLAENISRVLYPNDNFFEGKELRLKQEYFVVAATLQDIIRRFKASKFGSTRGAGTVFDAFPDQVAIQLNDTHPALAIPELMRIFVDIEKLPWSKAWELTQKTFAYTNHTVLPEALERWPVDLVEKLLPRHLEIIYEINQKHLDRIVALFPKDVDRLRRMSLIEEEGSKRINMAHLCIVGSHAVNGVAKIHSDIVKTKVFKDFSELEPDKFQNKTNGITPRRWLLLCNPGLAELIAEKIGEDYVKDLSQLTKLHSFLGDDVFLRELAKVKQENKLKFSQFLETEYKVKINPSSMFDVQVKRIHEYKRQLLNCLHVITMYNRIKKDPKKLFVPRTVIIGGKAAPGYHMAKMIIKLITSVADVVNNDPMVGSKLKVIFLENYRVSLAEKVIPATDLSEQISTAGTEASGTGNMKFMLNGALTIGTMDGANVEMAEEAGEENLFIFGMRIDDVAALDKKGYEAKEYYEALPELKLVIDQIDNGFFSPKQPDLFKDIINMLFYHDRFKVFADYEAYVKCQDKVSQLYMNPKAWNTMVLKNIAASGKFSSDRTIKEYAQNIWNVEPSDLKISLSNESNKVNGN
The test can be described thus: (§1) Inhibitory concentration against glycogen phosphorylase.

Test [2] is filed under the species Mus musculus. Nature of the test: Percentage of glucose lowering after 3h at minimum effective dose in mouse. Format: functional. An outline of the steps: (§2)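 Fed diabetic ob/ob mice, oral dosing in neat PEG400, starting at […] and then at successively lower doses. Plasma glucose measured 3h post-dose. Lowering is expressed as percent decrease versus vehicle-treated controls within the same experiment, with significance by unpaired t-test on group mean glucose. MED is the lowest dose giving reduction.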

The subject of test [3] is Mus musculus. The test can be described thus: In-vivo minimum effective dose (MED) for reduction of plasma glucose in mouse after 3 hours. Particulars: read-out: MED. Format: functional. An outline of the steps: as §2
For test [4], the target named is T1, Glycogen phosphorylase, liver form. Described as §1. An outline of the steps:
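Recombinant human liver GPa (50ng), run in the glycogen-synthesis direction at 22°C. Compounds added in 14% DMSO before enzyme. Released phosphate read at 620nm with malachite green/molybdate in HCl after 20min. IC50 from triplicate dose-response curves, mean of ≥3 determinations (≥2 if >500 nM).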
This is another data set of the same source.

What is called IC50 is the midpoint of a concentration-inhibition curve. Take `O=C(NCC(=O)N(CCO)C1CCC1)c1cc2cc(Cl)ccc2[nH]1`: the IC50 in the test on SK-HEP1 came to 2000 nM; in test [1], 130 nM. Besides, the Activity in the test filed under Mus musculus [2] turned out to be 30%. The minimal effective dose with Mus musculus [3] came out at 25 mg/kg.

For `O=C(NCC(=O)N(CC(O)CO)C1CCCC1)c1cc2cc(Cl)ccc2[nH]1` (stereo not given), the IC50 with SK-HEP1 worked out at 1300 nM; in test [1], 54 nM. For the same compound, the minimal effective dose with Mus musculus [3] was found to be 10 mg/kg.

`O=C(NCC(=O)N(CCO)c1ccccc1)c1cc2cc(Cl)ccc2[nH]1`: the IC50 turned out to be 270 nM with SK-HEP1 and 120 nM in test [1]. Moreover, the minimal effective dose with Mus musculus [3] is more than 10 mg/kg.

As to `CCCCN(CCO)C(=O)CNC(=O)c1cc2cc(Cl)ccc2[nH]1`, the results for the IC50 (in the test on SK-HEP1; in test [1]) were 1000 nM and 120 nM, respectively. Further, the minimal effective dose in the test with Mus musculus [3] is more than 10 mg/kg.

In the case of `CC(C)(O)CN(C(=O)CNC(=O)c1cc2cc(Cl)ccc2[nH]1)C1CCCC1`, the IC50 in the test on SK-HEP1 is 1400 nM; in test [1], 150 nM. For the same compound, in the test filed under Mus musculus [2], the Activity stood at 30%. The minimal effective dose in the test with Mus musculus [3] stood at 10 mg/kg.

Turning to `CN(C(=O)CNC(=O)c1cc2cc(Cl)ccc2[nH]1)C1CCCCC1`, the IC50 was determined as 1400 nM in the test with SK-HEP1 and 150 nM in test [1]. The minimal effective dose with Mus musculus [3] is more than 10 mg/kg.

Regarding `O=C(NCC(=O)N(CCCO)C1CCCC1)c1cc2cc(Cl)ccc2[nH]1`, the IC50 in the test on SK-HEP1 came out at 760 nM; in test [1] it was 42 nM. In the test with Mus musculus [3], the minimal effective dose is more than 10 mg/kg.

With `CC(O)(CO)CN(C(=O)CNC(=O)c1cc2cc(Cl)ccc2[nH]1)C1CCCC1` (stereo not given), the IC50 is 2400 nM with SK-HEP1 and 83 nM in test [1]. Moreover, in the test on Mus musculus [3], the minimal effective dose was more than 10 mg/kg.

Compound `CN(C)C(=O)[C@H](O)[C@H](Cc1ccccc1)NC(=O)c1cc2cc(Cl)ccc2[nH]1` had an IC50 in the test on SK-HEP1 of 1500 nM. The Activity in the test listed under Mus musculus [2] was 32%. Further, the minimal effective dose in the test on Mus musculus [3] was determined as 25 mg/kg.

Regarding `CCCN(CCO)C(=O)CNC(=O)c1cc2cc(Cl)ccc2[nH]1`, the figures for the IC50 (with SK-HEP1; in test [1]) were 490 nM and 150 nM, respectively. Also, the minimal effective dose in the test with Mus musculus [3] was more than 25 mg/kg.

`CN(C(=O)CNC(=O)c1cc2cc(Cl)ccc2[nH]1)C1CCCC1`: the IC50 with SK-HEP1 came out at 1700 nM; in test [1], 55 nM. Moreover, in the test listed under Mus musculus [2], the Activity worked out at 36%. The minimal effective dose in the test with Mus musculus [3] came to 10 mg/kg.

As to `O=C(NCC(=O)N(CCO)C1CCOCC1)c1cc2cc(Cl)ccc2[nH]1`, the IC50 in the test on SK-HEP1 turned out to be 1400 nM; in test [1], 250 nM. Further, the Activity in the test filed under Mus musculus [2] is given as 27%. In the test with Mus musculus [3], the minimal effective dose stood at 5 mg/kg.

For the compound `O=C(NCC(=O)N(CCO)C1CCCCC1)c1cc2cc(Cl)ccc2[nH]1`, the IC50 was found to be 710 nM with SK-HEP1 and 99 nM in test [1]. For the same compound, the minimal effective dose in the test with Mus musculus [3] was more than 10 mg/kg.

Turning to `COCCN(C(=O)CNC(=O)c1cc2cc(Cl)ccc2[nH]1)C1CCCC1`, the IC50 with SK-HEP1 came out at 1500 nM; in test [1], 200 nM. Besides, the minimal effective dose in the test with Mus musculus [3] was more than 10 mg/kg.

As for `O=C(NCC(=O)N(CCOc1ccccc1)C1CCCC1)c1cc2cc(Cl)ccc2[nH]1`, half-maximal inhibition in test [4] (IC50) required 1400 nM.

Take `O=C(NCC(=O)N(CCO)C1CCCC1)c1cc2cc(Cl)ccc2[nH]1`: the IC50 is 140 nM with SK-HEP1 and 57 nM in test [1]. Moreover, the Activity in the test listed under Mus musculus [2] stood at 25%. Besides, in the test with Mus musculus [3], the minimal effective dose amounted to 5 mg/kg.

Turning to `N#CCN(C(=O)CNC(=O)c1cc2cc(Cl)ccc2[nH]1)C1CCCC1`, the IC50 in the test on SK-HEP1 is 680 nM; in test [1], 30 nM. The same compound yielded an Activity in the test listed under Mus musculus [2] of 40%. In addition, the minimal effective dose in the test with Mus musculus [3] stood at 10 mg/kg.

Take `CC(C)N(CCO)C(=O)CNC(=O)c1cc2cc(Cl)ccc2[nH]1`: the IC50 in the test on SK-HEP1 amounted to 3400 nM; in test [1], 210 nM. In addition, in the test on Mus musculus [3], the minimal effective dose was more than 10 mg/kg.

On to `CC(C)CN(CCO)C(=O)CNC(=O)c1cc2cc(Cl)ccc2[nH]1`, for which the IC50 in the test with SK-HEP1 came to 2500 nM; in test [1] it was 180 nM. The compound further came in with an Activity in the test filed under Mus musculus [2] of 25%. Also, the minimal effective dose in the test with Mus musculus [3] is 25 mg/kg.

Take `O=C(NCC(=O)N(CCO)CC1CC1)c1cc2cc(Cl)ccc2[nH]1`: the IC50 in the test with SK-HEP1 amounted to 1500 nM; in test [1], 160 nM. In addition, in the test on Mus musculus [3], the minimal effective dose was more than 10 mg/kg.

With `O=C(NCC(=O)N(CCOCCO)C1CCCC1)c1cc2cc(Cl)ccc2[nH]1`, the IC50 in the test on SK-HEP1 is 3800 nM; in test [1], 230 nM. Moreover, the minimal effective dose in the test with Mus musculus [3] is more than 10 mg/kg.

With `O=C(NCC(=O)N(CCO)C1CCCCCCCC1)c1cc2cc(Cl)ccc2[nH]1`, the IC50 in the test with SK-HEP1 amounted to 28000 nM; in test [1], 82 nM.
